# Published values pooled from the literature.
# Lines come from different studies, so protocols differ.
# Observed: metabolic stability
SMILES,host,medium,concentration,pH,quantity,value
Cc1ccc(N(C)c2ccc(NC(=O)CN(C)c3cc(F)ccc3N3CCCC3=O)cc2)cc1,rat,hepatocytes,,,hepatocyte CLint,91 µL/min/10⁶ cells
CN1CCN(c2ccc(-c3ccc4nncc(Nc5ccc(OC(F)(F)F)cc5)c4c3)cc2)CC1,rat,hepatocytes,,,hepatocyte CLint,14 µL/min/10⁶ cells
CNc1ccc(C(N)=O)cn1,male Wistar rat,hepatocytes,1 µM,pH 7.4,hepatocyte CLint,2.9 µL/min/10⁶ cells
C[C@]1(O)CCCN(c2nc(Nc3ccc(S(=O)(=O)N[C@@H]4CCN(CC5CCN(c6ccc(C7CCC(=O)NC7=O)cc6F)CC5)C[C@H]4F)cc3F)ncc2C(F)(F)F)C1 (stereo partly shown),rat,liver microsomes,1 µM,,scaled CLint,< 21 mL/min/kg
Cc1nnc(-c2ccc3ccn(CC(=O)Nc4ccccc4Cl)c3c2)o1,rat,hepatocytes,,,hepatocyte CLint,> 92 µL/min/10⁶ cells
CCN(c1ccc(C)cc1)c1ccc(NC(=O)CN(C)c2ccccc2N2CCCC2=O)cn1,rat,hepatocytes,,,hepatocyte CLint,> 92 µL/min/10⁶ cells
N#Cc1ccc(-c2csc(CNC(=O)[C@H]3CCCN(C(=O)N4CCCC4)C3)n2)cc1,male Sprague-Dawley rat,liver microsomes,0.5 µM,,microsomal CLint,223 µL/min/mg
Cc1cc(S(=O)(=O)N[C@H]2CC[C@H](N3CCN(CC4CCN(c5cccc6c5n(C)c(=O)n6C5CCC(=O)NC5=O)CC4)CC3)CC2)ccc1Nc1ncc(C(F)(F)F)c(N2CCC[C@](C)(O)C2)n1 (stereo partly shown),rat,liver microsomes,1 µM,,scaled CLint,< 21 mL/min/kg
CCONC(=O)N1CCC[C@H](C(=O)NCc2nc(-c3ccc(C#N)cc3)cs2)C1,male Sprague-Dawley rat,hepatocytes,0.5 µM,,scaled CLint,41 mL/min/kg
N#Cc1ccc(C[C@H](NC(=O)c2cc3ccc(F)cc3[nH]2)C(=O)N2CCc3ccccc32)cc1,rat,liver microsomes,10 µM,pH 7.4,microsomal CLint,6.6 µL/min/mg
NCCCOCC(=O)N1CCC[C@H](C(=O)NCc2nc(-c3ccc(C4CC4)cc3)cs2)C1,male Sprague-Dawley rat,liver microsomes,0.5 µM,,microsomal CLint,15 µL/min/mg
CNS(=O)(=O)c1ccc(Nc2ncc(C(F)(F)F)c(N3CCC[C@](C)(O)C3)n2)c(C)c1,rat,liver microsomes,1 µM,,scaled CLint,40 mL/min/kg
Cc1ccc(Oc2ccc(NC(=O)CN(C)c3ccccc3N3CCCC3=O)cc2)cc1,rat,hepatocytes,,,hepatocyte CLint,> 92 µL/min/10⁶ cells
CNS(=O)(=O)c1ccc(Nc2ncc(C(F)(F)F)c([C@H]3CC[C@](C)(O)CC3)n2)c(C)c1,rat,liver microsomes,1 µM,,scaled CLint,30 mL/min/kg
Cc1ccc(Oc2ccc(NC(=O)CNc3ccccc3N3CCCC3=O)cc2)cc1,rat,hepatocytes,,,hepatocyte CLint,58 µL/min/10⁶ cells
Cc1ccc(-c2csc(CNC(=O)[C@H]3CCCN(C(=O)COCCF)[C@H]3C)n2)cn1,male Sprague-Dawley rat,liver microsomes,0.5 µM,,microsomal CLint,31 µL/min/mg
Cc1ccc(-c2nnc(N[C@@H](Cc3ccc(C#N)cc3)C(=O)N3CCc4ccccc43)o2)cc1,rat,liver microsomes,10 µM,pH 7.4,microsomal CLint,49.5 µL/min/mg
O=C(NCc1nc(-c2ccc(C(F)(F)F)cc2)cs1)[C@H]1CCCN(C(=O)COCCN2CCCC2)C1,male Sprague-Dawley rat,liver microsomes,0.5 µM,,microsomal CLint,34 µL/min/mg
Cc1ccc(C(C)(C)c2ccc(NC(=O)CN(C)c3ccccc3N3CCCC3=O)cc2)cc1,rat,hepatocytes,,,hepatocyte CLint,63 µL/min/10⁶ cells
COCC(=O)N1CCC[C@H](C(=O)NCc2nc(-c3ccc(-c4ccccn4)cc3)cs2)C1,male Sprague-Dawley rat,liver microsomes,0.5 µM,,microsomal CLint,104 µL/min/mg
C[C@H]1CN(c2ccc(C3CCC(=O)NC3=O)cc2F)CCN1CC12CCC(NS(=O)(=O)c3ccc(Nc4ncc(C(F)(F)F)c(N5CCC[C@](C)(O)C5)n4)c(F)c3)(CC1)CO2 (stereo partly shown),rat,liver microsomes,1 µM,,scaled CLint,< 21 mL/min/kg
N#Cc1ccc(C[C@H](Nc2nnc(-c3cccc(F)c3)s2)C(=O)N2CCc3ccccc32)cc1,rat,liver microsomes,10 µM,pH 7.4,microsomal CLint,14.7 µL/min/mg
Cc1ccc(Nc2cnnc3ccc(-c4ccc(N5CCCN(C)CC5)cc4)cc23)cn1,rat,hepatocytes,,,hepatocyte CLint,10 µL/min/10⁶ cells
Cc1cc(S(=O)(=O)NC2CC(N3CCN(CC4CCN(c5cccc6c5n(C)c(=O)n6C5CCC(=O)NC5=O)CC4)CC3)C2)ccc1Nc1ncc(C(F)(F)F)c(N2CCC[C@](C)(O)C2)n1 (stereo partly shown),rat,liver microsomes,1 µM,,scaled CLint,< 21 mL/min/kg
N#Cc1ccc(-c2csc(CNC(=O)[C@H]3CCCN(C(=O)COCCF)C3)n2)cc1,male Sprague-Dawley rat,liver microsomes,0.5 µM,,microsomal CLint,40 µL/min/mg
CC(C)N(c1ccc(C#N)cc1)c1ccc(NC(=O)CN(C)c2ccccc2N2CCCC2=O)cn1,rat,hepatocytes,,,hepatocyte CLint,92 µL/min/10⁶ cells
C[C@]1(O)CCCN(c2nc(Nc3ccc(S(=O)(=O)N[C@H]4CC[C@H](CN5CCN(c6ccc(C7CCC(=O)NC7=O)cc6F)CC5)CC4)cc3F)ncc2C(F)(F)F)C1 (stereo partly shown),rat,liver microsomes,1 µM,,scaled CLint,< 21 mL/min/kg
Cc1ccc(Oc2ccc(NC(=O)COc3ccccc3N3CCCC3=O)cc2)cc1,rat,hepatocytes,,,hepatocyte CLint,68 µL/min/10⁶ cells
CCOCC(=O)N1CCC[C@H](C(=O)NCc2nc(-c3ccc(C#N)nc3)cs2)C1,male Sprague-Dawley rat,hepatocytes,0.5 µM,,scaled CLint,17 mL/min/kg
N#Cc1ccc(C[C@H](Nc2ncc(-c3ccc(F)cc3)o2)C(=O)N2CCc3ccccc32)cc1,rat,liver microsomes,10 µM,pH 7.4,microsomal CLint,16.1 µL/min/mg
Cc1cc(S(=O)(=O)N[C@H]2CC[C@H](CN3CCN(c4ccc(NC5CCC(=O)NC5=O)cc4F)CC3)CC2)ccc1Nc1ncc(C(F)(F)F)c(N2CCC[C@](C)(O)C2)n1 (stereo partly shown),rat,liver microsomes,1 µM,,scaled CLint,< 21 mL/min/kg
